Consider 58 molecules from PubChem BioAssay AID1885 (Broad Institute, 2009).

Out of some 300,000 compounds screened, about 4,400 (1.5%) were called active.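 Rule for the calls: active = mean inhibition across valid replicates above about 55% (limit read from the data); inconclusive = mean below that limit but half or more replicates reach it; inactive = mean below it, under half of replicates reach it.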 The sample as a whole holds a higher share of actives than the screen did.

The experiment can be described thus: inhibitors of intracellular T. cruzi growth, primary screen, luminescence, NIH3T3 host cells (AID 1885).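 Note: signal also drops with host cell toxicity which is not excluded here; 0% = plate median of DMSO wells and 100% = zero luminescence signal; higher percent means less beta-gal luminescence so fewer parasites.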 As to conditions: T. cruzi beta-gal in NIH3T3, luminescence, 90 h; active compounds read high; concentration not given here. In short, it runs like this:
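Assay system: NIH/3T3 fibroblasts plus reporter T. cruzi. Amount: NIH/3T3 cells, 5,000 per well. Buffer or medium: DMEM, 2% fetal bovine serum. Doses: compound pinned at 50 nL/well, DMSO. Schedule: ≥90 h infection period, 3 h prior cell attachment. Signal: luminescent β-galactosidase signal after 60 min lysis. Read-out: parasite load inhibition, %.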
`Cc1nc(N2CCN(c3ccccn3)CC2)c2c(C)c(C(=O)Nc3ccc(F)c(Cl)c3)sc2n1`: the inhibition is 3.99% (inactive). The same measure for `COc1cc2nc(Cl)nc(NCCO)c2cc1OC`: -12.7% (inactive); for `COc1ccccc1OCCNC(=O)c1cc([N+](=O)[O-])cc([N+](=O)[O-])c1`: 72.3% (active). Consider `Cc1ccc(NC(=O)/C(=C/c2ccc([N+](=O)[O-])cc2)NC(=O)c2ccccc2)cc1`, for which the inhibition was 1.7% (inactive). In the case of `Cc1nnc(SCC(=O)N/N=C/c2cn(-c3ccccc3)nc2-c2ccc(F)cc2)n1-c1ccccc1`, the inhibition was -11.7% (inactive). Take `O=S(=O)(NCCc1csc(-c2ccccc2)n1)c1cccnc1`: the inhibition is 8.42% (inactive).

Consider `Cn1ccc(=Nc2ccc(NC(=O)c3ccc(N=c4ccn(C)c5ccc([N+](=O)[O-])cc45)cc3)cc2)cc1`, for which the inhibition was 33.3% (inactive). The result for `CC1(c2ccccc2)CC(C)(C)N(C(=O)c2cc([N+](=O)[O-])cc([N+](=O)[O-])c2)c2ccccc21` (stereo not drawn) reads 62.7% (active); that for `COc1cc2ccccc2cc1C(=O)Nc1nc(C)c(C(C)=O)s1`, -2.79% (inactive).

Regarding `COc1cccc(Cn2cc(/C=N/NC(=O)c3cc(O)cc(O)c3)c3ccccc32)c1`, the inhibition is -8.85% (inactive).

As to `CCCc1nc2c(c(=O)c3ccccc3n2C)c(=O)n1C1CCCCCC1`, the inhibition is 22.4% (inactive). The same measure for `CCSc1nc2sc3c(c2c(=O)n1-c1ccc(C)cc1)CCN(C)C3`: 21.6% (inactive); for `Cc1cc(C)c(S(=O)(=O)n2cc(C(C)C(N)C(=O)O)c3ccccc32)c(C)c1` (stereo not drawn): -6.09% (inactive); for `CN(C)CCOc1ccc(Cl)cc1C(C)(C)C`: 57.6% (active). The same measure for `CCc1noc(C)c1C(=O)Nc1nc(-c2ccccc2)cs1`: 6.55% (inactive); for `CCCCn1c(N)c(N(CCC(C)C)C(=O)c2ccc(COc3ccccc3)o2)c(=O)[nH]c1=O`: 0.734% (inactive).

Turning to `O=C(c1ccc2nc(N3CCOCC3)sc2c1)N1CCN(c2ccc(Cl)cc2)CC1`, the inhibition was 2.47% (inactive). The same measure for `Cc1ccc(N2CC(C(=O)Nc3cc(Cl)ccc3-n3cncn3)CC2=O)cc1` (stereo not drawn): -5.75% (inactive); for `Cc1ccc(C)c(NC(=S)NNC(=S)Nc2ccc(C(C)C)cc2)c1`: 65.3% (active); for `Cc1ccc(S(=O)(=O)N2CCCC2C(=O)OCc2nc3sc(C)c(C)c3c(=O)[nH]2)cc1` (stereo not drawn): -13% (inactive).

On to `CC(C)(C)NC(=O)Cn1cnc2cc([N+](=O)[O-])ccc2c1=O`, for which the inhibition was 33.5% (inactive). Regarding `Cc1nc2ccccc2nc1N/N=C/c1ccc(O)cc1O`, the inhibition was 60% (active). Regarding `O=C(NCCc1csc(-c2ccccc2)n1)c1ccccc1F`, the inhibition is 66.1% (active). Take `CCCOc1ccc(Cn2ccnc2)cc1[N+](=O)[O-]`: the inhibition is 30.6% (inactive). The same measure for `O=C(CSc1ncnc2c1oc1ccccc12)NC1CCCC1`: 9.78% (inactive).

In the case of `COc1ccc(F)cc1S(=O)(=O)NCC(c1ccc2c(c1)OCO2)N1CCN(C)CC1` (stereo not drawn), the inhibition is -3.53% (inactive).

`COc1ccc(N(CC(=O)Nc2cccc3ccccc23)S(C)(=O)=O)c(OC)c1`: the inhibition is -7.06% (inactive). The result for `CCOC(=O)N1CCC(N2Cc3cccc(C(=O)Nc4c(C)cccc4CC)c3C2=O)CC1` reads 22% (inactive); that for `CSc1ccc(/C=C2\NC(=O)NC2=O)cc1`, -13.1% (inactive). The result for `COc1ccc2nc(N3CCN(C(=O)c4ccc([N+](=O)[O-])o4)CC3)sc2c1` reads 60.2% (active); that for `COCCCNC(=S)N(CCN(C)C)Cc1cc2cc3c(cc2[nH]c1=O)OCCO3`, -7.66% (inactive); that for `Cc1cc(=O)oc2cc(OCCC[n+]3ccccc3)ccc12`, 1.14% (inactive). The same measure for `CC(NC(=O)COC(=O)c1ccc2c(c1)OCO2)c1ccccc1` (stereo not drawn): -10.2% (inactive). On to `Cc1ccc(OCCCCN2CCCCC2)c(Br)c1`, for which the inhibition was 54.8% (active). The result for `CC(C)c1nc(N2CCOCC2)c(C#N)c2c1COC(C)(C)C2` reads 12.5% (inactive); that for `O=C(NCCCN1CCOCC1)c1ccc(N2CCCC2)c([N+](=O)[O-])c1`, 8.18% (inactive). Take `CCN(CC)CCn1cnc2c1c(=O)[nH]c(=O)n2Cc1ccccc1`: the inhibition was -8.26% (inactive). The result for `COc1cc(/C=N/NC(=O)CNC(=O)c2ccncc2)ccc1OC(C)=O` reads -4.41% (inactive).

For the molecule `CC(=O)c1sc(NC(=O)CCCOc2ccccc2C)nc1C`, the inhibition is -0.939% (inactive). The same measure for `Cc1ccc(-n2c(SCC(=O)N3c4ccccc4Sc4ccccc43)nnc2-c2ccncc2)cc1`: 63.1% (active); for `CC1(c2cccc([N+](=O)[O-])c2)CC(C)(C)N(C(=O)c2ccccc2)c2ccccc21` (stereo not drawn): 37.9% (inactive); for `CCOc1ccc(-c2cc(C(=O)N/N=C/c3ccc(O)cc3)c3ccccc3n2)cc1`: 18.7% (inactive).

As to `Cc1noc(C)c1CSCC(=O)Nc1ccc(Br)cc1Cl`, the inhibition was 1.67% (inactive). `COc1ccc(C)cc1Nc1n[n+](-c2ccccc2)c(-c2cccc(Cl)c2Cl)s1`: the inhibition was 61.2% (active).

For the molecule `COc1ccc(N2CCN(C(=O)COC(=O)c3cccc(S(=O)(=O)Nc4ccccc4OC)c3)CC2)cc1`, the inhibition is 8.41% (inactive).

As for `CCN1C(=O)[C@H]2[C@@H](c3ccc(-c4ccc(F)cc4)cc3)N[C@@](Cc3ccccc3)(C(=O)OC)[C@H]2C1=O`, the inhibition was 41.5% (inactive). The result for `Cc1cc(OCCCN2CCN(Cc3ccccc3)CC2)ccc1[N+](=O)[O-]` reads 55.7% (active); that for `Nn1c(SCc2ccccc2)nnc1C1CCCCC1`, 2.33% (inactive). The result for `Cc1ccc(S(=O)(=O)c2c[nH]c3ccc(Cl)cc3c2=O)cc1` reads 5.53% (inactive); that for `CCCCCCCCCCCCN1[C@@H](CC(C)=O)c2cc(F)cc(F)c2S1(=O)=O`, 39.5% (inactive).

As for `Cc1ccc(C(=O)N2CCC(n3nccc3NC(=O)Nc3cccc(F)c3)CC2)cn1`, the inhibition is -8.51% (inactive). For the molecule `O=C(COc1ccccc1)Nc1ccc(F)cc1`, the inhibition was -10.9% (inactive). The same measure for `Cc1ccc(S(=O)(=O)NCCC(=O)NC2CCN(Cc3ccccc3)CC2)cc1`: 38% (inactive); for `Cc1ccc(OCCNC(=O)CNC(=O)c2ccc(C)c(C)c2)cc1`: -2.75% (inactive).

As to `CCC1CCC/C1=N\NC(=O)c1ccc(Cl)cc1` (stereo not drawn), the inhibition was -10.7% (inactive).

In the case of `O=C(NCC1CCN(Cc2ccccc2Cl)CC1)Nc1cccc(Cl)c1`, the inhibition was 49.4% (inactive). The result for `Cc1cccc(/C=N/NC(=O)CNc2cccc3ccccc23)n1` reads -0.344% (inactive); that for `CCCSc1nc2sc3c(c2c(=O)n1-c1ccc(OC)cc1)CCN(C)C3`, 57.4% (active).
